Experimental data from ChEMBL document CHEMBL4689842, “EUbOPEN Chemogenomics Library wave 1” (2021).
Where “and” joins values, the source holds several entries; their conditions need not be identical. Equal values may be shown once.

Test system: HEK-293T
Test: Multiplex assay against HEK293T;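 as to Population Tubulin-Different-Phenotype (%): share of the cells with healthy nuclei that show this phenotype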
Assay type: toxicity, cell-based
Details: human
In short: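 On a CQ1 microscope at 37°C and 5% CO2, live cells were imaged after compound addition. They had been stained at seeding with Hoechst33342, BioTracker Green Microtubule Cytoskeleton Dye, MitoTracker Red and Annexin V Alexa Fluor 680. CellPathfinder machine-learning gating assigned cells to Hoechst high-intensity objects or normal cells, normal cells to healthy, pyknosed or fragmented nuclei, and pyknosed cells to mitotic or apoptotic. Tubulin, mitochondrial-mass and membrane-permeability phenotypes are per cents of healthy-nucleus cells.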

[1] = 12 h, 1 µM, compound concentration 1 uM, replicate 1
[2] = 12 h, 1 µM, compound concentration 1 uM, replicate 2
[3] = 12 h, 10 µM, compound concentration 10 uM, replicate 1
[4] = 12 h, 10 µM, compound concentration 10 uM, replicate 2
[5] = 24 h, 1 µM, compound concentration 1 uM, replicate 1
[6] = 24 h, 1 µM, compound concentration 1 uM, replicate 2
[7] = 24 h, 10 µM, compound concentration 10 uM, replicate 1
[8] = 24 h, 10 µM, compound concentration 10 uM, replicate 2
[9] = 48 h, 1 µM, compound concentration 1 uM, replicate 1
[10] = 48 h, 1 µM, compound concentration 1 uM, replicate 2
[11] = 48 h, 10 µM, compound concentration 10 uM, replicate 1
[12] = 48 h, 10 µM, compound concentration 10 uM, replicate 2

C=CC(=O)Nc1cccc(C(=O)Nc2ccc(Nc3cc(-c4[nH]c(SC)nc4C)ccn3)cc2)c1
Population Apoptotic (%) [1]: 48%
Population Fragmented Nuclei (%) [1]: 16%
Population Healthy Nuclei (%) [1]: 29%
Population Hoechst High Intensity Objects (%) [1]: 14%
Population Membrane Permeable-Phenotype (%) [1]: 4%
Population Mitochondria Different-Phenotype (%) [1]: 80%
Population Mitotic Cells (%) [1]: 51%
Population Normal (%) [1]: 85%
Population Pyknosed Nuclei (%) [1]: 54%
Population Tubulin-Different-Phenotype (%) [1]: 54%
Total Cell Count [1]: 327
Population Apoptotic (%) [2]: 5%
Population Fragmented Nuclei (%) [2]: 7%
Population Healthy Nuclei (%) [2]: 45%
Population Hoechst High Intensity Objects (%) [2]: 5%
Population Membrane Permeable-Phenotype (%) [2]: 2%
Population Mitochondria Different-Phenotype (%) [2]: 24%
Population Mitotic Cells (%) [2]: 94%
Population Normal (%) [2]: 94%
Population Pyknosed Nuclei (%) [2]: 47%
Population Tubulin-Different-Phenotype (%) [2]: 17%
Total Cell Count [2]: 190
Population Apoptotic (%) [3]: 48%
Population Fragmented Nuclei (%) [3]: 18%
Population Healthy Nuclei (%) [3]: 30%
Population Hoechst High Intensity Objects (%) [3]: 14%
Population Membrane Permeable-Phenotype (%) [3]: 20%
Population Mitochondria Different-Phenotype (%) [3]: 83%
Population Mitotic Cells (%) [3]: 51%
Population Normal (%) [3]: 85%
Population Pyknosed Nuclei (%) [3]: 51%
Population Tubulin-Different-Phenotype (%) [3]: 70%
Total Cell Count [3]: 210
Population Apoptotic (%) [4]: 29%
Population Fragmented Nuclei (%) [4]: 4%
Population Healthy Nuclei (%) [4]: 29%
Population Hoechst High Intensity Objects (%) [4]: 6%
Population Membrane Permeable-Phenotype (%) [4]: 19%
Population Mitochondria Different-Phenotype (%) [4]: 34%
Population Mitotic Cells (%) [4]: 70%
Population Normal (%) [4]: 93%
Population Pyknosed Nuclei (%) [4]: 65%
Population Tubulin-Different-Phenotype (%) [4]: 82%
Total Cell Count [4]: 240
Population Apoptotic (%) [5]: 48%
Population Fragmented Nuclei (%) [5]: 15%
Population Healthy Nuclei (%) [5]: 35%
Population Hoechst High Intensity Objects (%) [5]: 17%
Population Membrane Permeable-Phenotype (%) [5]: 3%
Population Mitochondria Different-Phenotype (%) [5]: 58%
Population Mitotic Cells (%) [5]: 51%
Population Normal (%) [5]: 82%
Population Pyknosed Nuclei (%) [5]: 49%
Population Tubulin-Different-Phenotype (%) [5]: 48%
Total Cell Count [5]: 365
Population Apoptotic (%) [6]: 13%
Population Fragmented Nuclei (%) [6]: 5%
Population Healthy Nuclei (%) [6]: 64%
Population Hoechst High Intensity Objects (%) [6]: 1%
Population Membrane Permeable-Phenotype (%) [6]: 10%
Population Mitochondria Different-Phenotype (%) [6]: 16%
Population Mitotic Cells (%) [6]: 86%
Population Normal (%) [6]: 98%
Population Pyknosed Nuclei (%) [6]: 30%
Population Tubulin-Different-Phenotype (%) [6]: 34%
Total Cell Count [6]: 227
Population Apoptotic (%) [7]: 48%
Population Fragmented Nuclei (%) [7]: 20%
Population Healthy Nuclei (%) [7]: 40%
Population Hoechst High Intensity Objects (%) [7]: 18%
Population Membrane Permeable-Phenotype (%) [7]: 5%
Population Mitochondria Different-Phenotype (%) [7]: 80%
Population Mitotic Cells (%) [7]: 52%
Population Normal (%) [7]: 81%
Population Pyknosed Nuclei (%) [7]: 39%
Population Tubulin-Different-Phenotype (%) [7]: 72%
Total Cell Count [7]: 233
Population Apoptotic (%) [8]: 31%
Population Fragmented Nuclei (%) [8]: 5%
Population Healthy Nuclei (%) [8]: 51%
Population Hoechst High Intensity Objects (%) [8]: 5%
Population Membrane Permeable-Phenotype (%) [8]: 19%
Population Mitochondria Different-Phenotype (%) [8]: 34%
Population Mitotic Cells (%) [8]: 68%
Population Normal (%) [8]: 94%
Population Pyknosed Nuclei (%) [8]: 43%
Population Tubulin-Different-Phenotype (%) [8]: 81%
Total Cell Count [8]: 284
Population Apoptotic (%) [9]: 38%
Population Fragmented Nuclei (%) [9]: 17%
Population Healthy Nuclei (%) [9]: 36%
Population Hoechst High Intensity Objects (%) [9]: 16%
Population Membrane Permeable-Phenotype (%) [9]: 6%
Population Mitochondria Different-Phenotype (%) [9]: 34%
Population Mitotic Cells (%) [9]: 61%
Population Normal (%) [9]: 83%
Population Pyknosed Nuclei (%) [9]: 45%
Population Tubulin-Different-Phenotype (%) [9]: 38%
Total Cell Count [9]: 393
Population Apoptotic (%) [10]: 12%
Population Fragmented Nuclei (%) [10]: 7%
Population Healthy Nuclei (%) [10]: 78%
Population Hoechst High Intensity Objects (%) [10]: 2%
Population Membrane Permeable-Phenotype (%) [10]: 10%
Population Mitochondria Different-Phenotype (%) [10]: 8%
Population Mitotic Cells (%) [10]: 87%
Population Normal (%) [10]: 97%
Population Pyknosed Nuclei (%) [10]: 13%
Population Tubulin-Different-Phenotype (%) [10]: 26%
Total Cell Count [10]: 435
Population Apoptotic (%) [11]: 52%
Population Fragmented Nuclei (%) [11]: 15%
Population Healthy Nuclei (%) [11]: 43%
Population Hoechst High Intensity Objects (%) [11]: 14%
Population Membrane Permeable-Phenotype (%) [11]: 4%
Population Mitochondria Different-Phenotype (%) [11]: 54%
Population Mitotic Cells (%) [11]: 47%
Population Normal (%) [11]: 85%
Population Pyknosed Nuclei (%) [11]: 40%
Population Tubulin-Different-Phenotype (%) [11]: 69%
Total Cell Count [11]: 271
Population Apoptotic (%) [12]: 25%
Population Fragmented Nuclei (%) [12]: 8%
Population Healthy Nuclei (%) [12]: 75%
Population Hoechst High Intensity Objects (%) [12]: 3%
Population Membrane Permeable-Phenotype (%) [12]: 19%
Population Mitochondria Different-Phenotype (%) [12]: 14%
Population Mitotic Cells (%) [12]: 74%
Population Normal (%) [12]: 96%
Population Pyknosed Nuclei (%) [12]: 15%
Population Tubulin-Different-Phenotype (%) [12]: 64%
Total Cell Count [12]: 503

CN(C)c1ncnc(-c2ccc3nc(Nc4cc(CN5CCN(C(=O)CC(F)(F)F)CC5)ccn4)[nH]c3c2)c1Cl [BAY-440]
Population Apoptotic (%) [3]: 24% and 18%
Population Fragmented Nuclei (%) [3]: 30% and 12%
Population Hoechst High Intensity Objects (%) [3]: 21% and 12%
Population Mitochondria Different-Phenotype (%) [3]: 16% and 8%
Population Mitotic Cells (%) [3]: 75% and 81%
Population Normal (%) [3]: 78% and 87%
Population Pyknosed Nuclei (%) [3]: 49% and 24%
Total Cell Count [3]: 575 and 589
Population Apoptotic (%) [4]: 16% and 6%
Population Fragmented Nuclei (%) [4]: 2% and 5%
Population Healthy Nuclei (%) [4]: 79% and 89%
Population Hoechst High Intensity Objects (%) [4]: 3% and 1%
Population Membrane Permeable-Phenotype (%) [4]: 12% and 6%
Population Mitotic Cells (%) [4]: 83% and 93%
Population Normal (%) [4]: 96% and 98%
Total Cell Count [4]: 1131 and 1517
Population Fragmented Nuclei (%) [7]: 29% and 10%
Population Membrane Permeable-Phenotype (%) [7]: 10% and 16%
Population Mitotic Cells (%) [7]: 66% and 89%
Population Normal (%) [7]: 78% and 94%
Population Tubulin-Different-Phenotype (%) [7]: 65% and 25%
Total Cell Count [7]: 555 and 720
Population Apoptotic (%) [8]: 16%
Population Healthy Nuclei (%) [8]: 76% and 79%
Population Hoechst High Intensity Objects (%) [8]: 4% and 2%
Population Membrane Permeable-Phenotype (%) [8]: 8% and 13%
Population Mitotic Cells (%) [8]: 83%
Population Normal (%) [8]: 95% and 97%
Total Cell Count [8]: 1110 and 2572
